Data as given in ChEMBL document CHEMBL4371072, “Structure-Activity Relationship Studies and Plasmodium Life Cycle Profiling Identifies Pan-Active N-Aryl-3-trifluoromethyl Pyrido[1,2- a]benzimidazoles Which Are Efficacious in an in Vivo Mouse Model of Malaria” (J Med Chem, 2019).

Key:
[1] = Selectivity index, ratio of IC50 for CHO cells to IC50 for chloroquine-sensitive asexual blood stage of Plasmodium falciparum NF54 infected in human RBC; format: toxicity; details: Chinese hamster, read-out: Ratio IC50
Summary of the method: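 Selectivity index taken as the ratio of the CHO-cell IC50 to the P. falciparum NF54 IC50.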

[2] = Half life in C57B1/6 mouse at 2 mg/kg, iv by LC-MS/MS analysis; format: ADME, organism-based; details: in vivo
Summary of the method: (§1)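 Mouse IV PK: C57B1/6 mice (n=2) given 2 mg/kg intravenously as a solution in dimethylacetamide, polyethylene glycol and propylene glycol/ethanol (4:1) at ratio 1:3:6. Blood concentrations followed over time; values are means of 2 mice.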

[3] = AUC (0 to infinity) in C57B1/6 mouse at 2 mg/kg, iv by LC-MS/MS analysis; format: ADME, organism-based; design: dose 2 mg/kg, route intravenous, time infinity; details: in vivo; summary of the method: as §1
Plasmodium falciparum [4] = test: Antiplasmodial activity against chloroquine-sensitive final late stage of Plasmodium falciparum NF54-Mal8p1.16-GFP-Luc gametocytes after 24 hrs by BacTiter-Glo assay; format: functional, organism-based; details: NF54, 24 h
Summary of the method: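 Late-stage PfNF54 gametocytes produced in vitro; gametocytocidal IC50 via luciferase reporter and ATP bioluminescence platforms; n=3 independent biological replicates in technical triplicates, ± S.E.M.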

[5] = Half life in Balb/c mouse liver microsomes at 0.1 uM in presence of NADPH by LC-MS/MS analysis; details: liver microsomes
[6] = Half life in C57B1/6 mouse at 20 mg/kg, po by LC-MS/MS analysis; format: ADME, organism-based; details: in vivo
Summary of the method: (§2)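 Mouse oral PK: C57B1/6 mice (n=3) dosed orally at 20 mg/kg. Blood concentrations followed over time; values are means of 3 mice.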

[7] = Volume of distribution in C57B1/6 mouse at 2 mg/kg, iv by LC-MS/MS analysis; format: ADME, organism-based; details: in vivo; summary of the method: as §1
[8] = AUC (0 to infinity) in C57B1/6 mouse at 20 mg/kg, po by LC-MS/MS analysis; format: ADME, organism-based; design: dose 20 mg/kg, time infinity, route oral; details: in vivo; summary of the method: as §2
Plasmodium berghei [9] = test: Antimalarial activity against liver stage form of luciferase transfected Plasmodium berghei sporozoites infected in human HuH7 cells preincubated with host cells for 1 hr followed by plasmodial infection and measured after 48 hrs by bioluminescence method; format: functional, organism-based; details: Huh-7
[10] = Cmax in C57B1/6 mouse at 20 mg/kg, po by LC-MS/MS analysis; format: ADME, organism-based; design: dose 20 mg/kg, route oral; details: in vivo; summary of the method: as §2
Plasmodium falciparum [11] = test: Antiplasmodial activity against chloroquine-resistant asexual blood stage of Plasmodium falciparum K1 infected in human RBC assessed as reduction in [3H]hypoxanthine incorporation preincubated for 48 hrs followed by [3H]hypoxanthine addition measured after 24 hrs by liquid scintillation counting method; format: functional, organism-based
Summary of the method: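 Asexual blood-stage P. falciparum K1 (multidrug resistant) screened by modified [3H]-hypoxanthine incorporation assay; IC50 as mean of n ≥ 2 assays, replicates differing above 3-fold excluded; chloroquine and artesunate controls.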

[12] = target: Voltage-gated inwardly rectifying potassium channel KCNH2 (Homo sapiens, UniProt Q12809); test: Inhibition of human ERG expressed in CHO cells assessed as reduction in peak channel current by IonWork patch-clamp electrophysiology method; format: cell-based
Voltage-gated inwardly rectifying potassium channel KCNH2, sequence (Q12809 whole entry): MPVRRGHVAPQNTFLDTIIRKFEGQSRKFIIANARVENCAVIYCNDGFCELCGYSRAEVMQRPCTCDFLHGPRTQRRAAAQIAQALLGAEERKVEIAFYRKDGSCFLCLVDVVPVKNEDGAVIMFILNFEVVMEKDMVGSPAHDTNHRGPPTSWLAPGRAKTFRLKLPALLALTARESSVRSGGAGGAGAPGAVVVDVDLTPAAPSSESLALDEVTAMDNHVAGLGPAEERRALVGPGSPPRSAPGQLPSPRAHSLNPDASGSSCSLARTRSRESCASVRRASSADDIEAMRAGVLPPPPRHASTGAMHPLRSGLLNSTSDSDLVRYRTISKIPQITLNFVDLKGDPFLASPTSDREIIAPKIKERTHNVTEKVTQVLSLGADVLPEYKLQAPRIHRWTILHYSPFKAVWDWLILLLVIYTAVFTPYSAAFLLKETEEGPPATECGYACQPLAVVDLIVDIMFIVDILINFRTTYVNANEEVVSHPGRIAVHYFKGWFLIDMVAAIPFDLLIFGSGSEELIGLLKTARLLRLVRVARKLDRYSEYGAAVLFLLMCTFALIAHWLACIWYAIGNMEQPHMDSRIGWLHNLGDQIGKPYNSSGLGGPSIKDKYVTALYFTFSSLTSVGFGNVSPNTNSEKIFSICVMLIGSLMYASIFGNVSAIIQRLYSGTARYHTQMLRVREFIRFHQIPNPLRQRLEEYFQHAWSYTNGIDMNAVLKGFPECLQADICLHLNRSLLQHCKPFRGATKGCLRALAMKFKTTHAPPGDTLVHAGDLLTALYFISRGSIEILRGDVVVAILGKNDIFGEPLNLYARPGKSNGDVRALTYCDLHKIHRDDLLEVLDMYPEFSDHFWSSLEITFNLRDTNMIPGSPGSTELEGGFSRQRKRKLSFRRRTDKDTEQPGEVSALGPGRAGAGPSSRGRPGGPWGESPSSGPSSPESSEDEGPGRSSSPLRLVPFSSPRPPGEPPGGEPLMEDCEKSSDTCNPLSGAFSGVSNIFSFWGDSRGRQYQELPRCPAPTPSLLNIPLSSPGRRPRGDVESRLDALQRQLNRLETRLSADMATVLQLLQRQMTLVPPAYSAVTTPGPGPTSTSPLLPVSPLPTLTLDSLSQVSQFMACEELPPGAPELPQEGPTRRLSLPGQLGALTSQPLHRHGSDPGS

[13] = Metabolic stability in human liver microsomes assessed as parent compound remaining at 0.1 uM after 30 mins in presence of NADPH by LC-MS/MS analysis; details: liver microsomes
hERG (KCNH2) [14] = target: T1, hERG (KCNH2) (Homo sapiens, UniProt Q12809); test: Inhibition of human ERG expressed in CHO cells assessed as reduction in peak channel current at 10 uM by IonWork patch-clamp electrophysiology method relative to control; format: cell-based; details: CHO cells expressing human ERG
T1 sequence (Q12809 whole entry): as above
Summary of the method: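 hERG potassium channel profiled by IonWorks patch-clamp electrophysiology, with 10 μM as the highest concentration tested. Values are the mean of 3 results from experiments run as biological and technical triplicates.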

[15] = Clearance in C57B1/6 mouse at 2 mg/kg, iv by LC-MS/MS analysis; format: ADME, organism-based; details: in vivo; summary of the method: as §1
CHO = test: Cytotoxicity against CHO cells after 48 hrs by MTT assay; format: cell-based; details: Cricetulus griseus
[16] = Half life in human liver microsomes at 0.1 uM in presence of NADPH by LC-MS/MS analysis; details: liver microsomes
[17] = Metabolic stability in Balb/c mouse liver microsomes assessed as parent compound remaining at 0.1 uM after 30 mins in presence of NADPH by LC-MS/MS analysis; details: liver microsomes
[18] = Time at which blood concentration stays above in vitro antiplasmodial Plasmodium falciparum NF54 IC50 in C57B1/6 mouse at 20 mg/kg, po; format: ADME, organism-based; details: in vivo
[19] = Lipophilicity, log D of the compound; format: physicochemical; details: octanol/water
Summary of the method: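 LogD computed with ChemDraw 16.0.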

Plasmodium berghei [20] = test: Antimalarial activity against GFP-fused Plasmodium berghei ANKA infected in NMRI mouse assessed as host mean survival time at 50 mg/kg, po administered consecutively at 4, 24, 48 and 72 hrs post infection; format: functional
Summary of the method: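 NMRI mice infected intravenously with P. berghei; oral treatment at 4, 24, 48 and 72 h post-infection (4 x 50 mg/kg), vehicle to controls; reference drug 4 x 30 mg/kg orally on four consecutive days. Parasitemia compared with untreated controls; mean survival days recorded; cure if no parasitemia 30 days after treatment.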

[21] = Oral bioavailability in C57B1/6 mouse at 20 mg/kg by LC-MS/MS analysis; format: ADME, organism-based; details: in vivo
Summary of the method: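 Oral bioavailability from C57B1/6 mice dosed 20 mg/kg orally (n=3), referenced to a separate intravenous set at 2 mg/kg (n=2) formulated in dimethylacetamide/polyethylene glycol/propylene glycol–ethanol (4:1), ratio 1:3:6.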

[22] = Tmax in C57B1/6 mouse at 20 mg/kg, po by LC-MS/MS analysis; format: ADME, organism-based; details: in vivo; summary of the method: as §2
Plasmodium falciparum [23] = test: Antiplasmodial activity against chloroquine-sensitive asexual blood stage of Plasmodium falciparum NF54 infected in human RBC assessed as reduction in [3H]hypoxanthine incorporation preincubated for 48 hrs followed by [3H]hypoxanthine addition measured after 24 hrs by liquid scintillation counting method; format: functional, organism-based
Summary of the method: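 Asexual blood-stage P. falciparum NF54 assay, run as a modified [3H]-hypoxanthine incorporation assay. Values are the mean of n ≥ 2 assays; determinations differing more than 3-fold were excluded. Chloroquine and artesunate served as controls.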

hERG (KCNH2) [24] = target: T1, hERG (KCNH2); test: Inhibition of human ERG expressed in CHO cells assessed as reduction in peak channel current at 0.3 uM by IonWork patch-clamp electrophysiology method relative to control; format: cell-based; details: CHO cells expressing human ERG
Plasmodium berghei [25] = test: Antimalarial activity against GFP-fused Plasmodium berghei ANKA infected in NMRI mouse assessed as inhibition of parasitemia at 50 mg/kg, po administered consecutively at 4, 24, 48 and 72 hrs post infection by flow cytometry relative to control; format: functional
Summary of the method: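 NMRI mice infected intravenously with P. berghei; oral treatment at 50 mg/kg given 4, 24, 48 and 72 h post-infection (4 x 50 mg/kg). Control mice received vehicle only. Parasitemia of treated animals compared with that of untreated controls. Mice counted as cured if no parasitemia was detected 30 days after treatment.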

[26] = Ratio of Cmax in C57B1/6 mouse at 20 mg/kg, po to IC50 for chloroquine-sensitive asexual blood stage of Plasmodium falciparum NF54 infected in human RBC; format: ADME, organism-based; details: in vivo
[27] = Solubility of the compound; format: physicochemical
[28] = Resistance index, ratio of IC50 for chloroquine-resistant asexual blood stage of Plasmodium falciparum K1 infected in human RBC to IC50 for chloroquine-sensitive asexual blood stage of Plasmodium falciparum NF54 infected in human RBC; format: functional

N#Cc1c(C(F)(F)F)cc(Nc2ccc(OC(F)(F)F)cc2)n2c1nc1ccccc12
selectivity ratio [1]: 103 | half-life [2]: 11.4 h | AUC [3]: 79.6 µM·h | IC50 (Plasmodium falciparum [4]): 3320 nM | half-life at 0.1 µM [5]: > 2.5 h | half-life [6]: 7.86 h | Vd [7]: 0.9 L/kg | AUC [8]: 19.4 µM·h | IC50 (Plasmodium berghei [9]): 110 nM | Cmax [10]: 1100 nM | IC50 (Plasmodium falciparum [11]): 150 nM | IC50 [12]: > 10000 nM | remaining at 0.5 h, 0.1 µM [13]: > 99% | inhibition at 10 µM (hERG (KCNH2) [14]): < 40% | clearance [15]: 0.97 mL/min/kg | IC50 (CHO): 17600 nM | half-life at 0.1 µM [16]: > 2.5 h | remaining at 0.5 h, 0.1 µM [17]: > 99% | Time [18]: > 20 h | logD [19]: 5.34 | MST (Plasmodium berghei [20]): 12 days | bioavailability [21]: 2% | Tmax [22]: 5 h | IC50 (Plasmodium falciparum [23]): 170 nM | inhibition at 0.3 µM (hERG (KCNH2) [24]): 7.51% | inhibition in vivo at 50 mg/kg (Plasmodium berghei [25]): 98% | Ratio [26]: 6 | solubility [27]: < 5 µM | Ratio IC50 [28]: 0.88
